In ChEMBL document CHEMBL3414565, “Discovery of novel AHLs as potent antiproliferative agents” (Eur J Med Chem, 2015):

What was measured:
MCF7 [1] = test: Induction of apoptosis in human MCF7 cells assessed as necrotic cells at 2 uM after 12 hrs by annexin V-FITC/propidium iodide staining-based flow cytometry (reference value: 4.7%); type: functional
Summary of the method: (§1)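 MCF-7 cells were plated at 5.0 × 10^6 cells/mL and held 12 or 24 h at 37 °C. Exponentially growing cells then received complete medium (blank) or compound at 0, 2, 4 or 8 for 12 or 24 h. Harvested cells were stained with Annexin V-FITC/PI and analysed by flow cytometry. Quadrants were scored as live, early apoptotic (annexin+/PI−), late apoptotic (double positive) and damaged (PI+ only).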

MCF7 [2] = test: Induction of apoptosis in human MCF7 cells assessed as early apoptotic cells at 2 uM after 12 hrs by annexin V-FITC/propidium iodide staining-based flow cytometry (reference value: 7.2%); type: functional; summary of the method: as §1
MCF7 [3] = test: Induction of apoptosis in human MCF7 cells assessed as late apoptotic cells at 4 uM after 12 hrs by annexin V-FITC/propidium iodide staining-based flow cytometry (reference value: 2.7%); type: functional; summary of the method: as §1
MCF7 [4] = test: Cell cycle arrest in human MCF7 cells assessed as accumulation at S phase at 8 uM after 12 hrs by propidium iodide staining-based flow cytometry (reference value: 26.65%); type: functional
MCF7 [5] = test: Cell cycle arrest in human MCF7 cells assessed as accumulation at G2/M phase after 12 to 24 hrs by propidium iodide staining-based flow cytometry; type: functional
MCF7 [6] = test: Induction of apoptosis in human MCF7 cells assessed as early apoptotic cells at 4 uM after 24 hrs by annexin V-FITC/propidium iodide staining-based flow cytometry (reference value: 4.5%); type: functional; summary of the method: as §1
MCF7 [7] = test: Cell cycle arrest in human MCF7 cells assessed as accumulation at G1/G0 phase at 2 uM after 12 hrs by propidium iodide staining-based flow cytometry (reference value: 60.51%); type: functional
MCF7 [8] = test: Cytotoxicity against human MCF7 cells after 72 hrs by MTT assay; type: functional, cell-based; settings: MCF7, 72 h
Summary of the method: (§2)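 Cells were grown in RPMI1640 and seeded at 5 × 10^3 cells/well, then left 24 h at 37 °C. Medium was replaced with fresh medium holding a range of compound concentrations, from 10 mM DMSO stocks with final DMSO at most 0.1%. Exposure lasted 72 h. MTT (5 mg/mL) was added for 4 h at 37 °C, formazan was dissolved in DMSO and A570 was read. IC50 came from dose-response curves as mean ± SD of three independent experiments.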

MCF7 [9] = test: Cell cycle arrest in human MCF7 cells assessed as accumulation at S phase at 8 uM after 24 hrs by propidium iodide staining-based flow cytometry (reference value: 40.08%); type: functional
MCF7 [10] = test: Induction of apoptosis in human MCF7 cells assessed as late apoptotic cells at 2 uM after 24 hrs by annexin V-FITC/propidium iodide staining-based flow cytometry (reference value: 2.1%); type: functional; summary of the method: as §1
MCF7 [11] = test: Cell cycle arrest in human MCF7 cells assessed as accumulation at G1/G0 phase at 4 uM after 24 hrs by propidium iodide staining-based flow cytometry (reference value: 46.77%); type: functional
MCF7 [12] = test: Cell cycle arrest in human MCF7 cells assessed as accumulation at G2/M phase at 4 uM after 12 hrs by propidium iodide staining-based flow cytometry (reference value: 16.53%); type: functional
MCF7 [13] = test: Induction of apoptosis in human MCF7 cells assessed as early apoptotic cells at 2 uM after 24 hrs by annexin V-FITC/propidium iodide staining-based flow cytometry (reference value: 4.5%); type: functional; summary of the method: as §1
SMMC-7721 = test: Cytotoxicity against human SMMC7721 cells after 72 hrs by MTT assay; type: functional, cell-based; settings: SMMC-7721, 72 h; summary of the method: as §2
MCF7 [14] = test: Induction of apoptosis in human MCF7 cells assessed as late apoptotic cells at 2 uM after 12 hrs by annexin V-FITC/propidium iodide staining-based flow cytometry (reference value: 2.7%); type: functional; summary of the method: as §1
MCF7 [15] = test: Cell cycle arrest in human MCF7 cells assessed as accumulation at G1/G0 phase at 8 uM after 12 hrs by propidium iodide staining-based flow cytometry (reference value: 60.51%); type: functional
MCF7 [16] = test: Induction of apoptosis in human MCF7 cells assessed as late apoptotic cells at 4 uM after 24 hrs by annexin V-FITC/propidium iodide staining-based flow cytometry (reference value: 2.1%); type: functional; summary of the method: as §1
MCF7 [17] = test: Induction of apoptosis in human MCF7 cells assessed as viable cells at 2 uM after 24 hrs by annexin V-FITC/propidium iodide staining-based flow cytometry (reference value: 87.1%); type: functional; settings: MCF7, 24 h, read-out: Activity; summary of the method: as §1
MCF7 [18] = test: Induction of apoptosis in human MCF7 cells assessed as necrotic cells at 8 uM after 12 hrs by annexin V-FITC/propidium iodide staining-based flow cytometry (reference value: 4.7%); type: functional; summary of the method: as §1
MCF7 [19] = test: Cell cycle arrest in human MCF7 cells assessed as accumulation at S phase at 4 uM after 24 hrs by propidium iodide staining-based flow cytometry (reference value: 40.08%); type: functional
MCF7 [20] = test: Induction of apoptosis in human MCF7 cells assessed as necrotic cells at 2 uM after 24 hrs by annexin V-FITC/propidium iodide staining-based flow cytometry (reference value: 6.2%); type: functional; summary of the method: as §1
MCF7 [21] = test: Cell cycle arrest in human MCF7 cells assessed as accumulation at G2/M phase at 8 uM after 12 hrs by propidium iodide staining-based flow cytometry (reference value: 16.53%); type: functional
MCF7 [22] = test: Cell cycle arrest in human MCF7 cells assessed as accumulation at G2/M phase at 2 uM after 24 hrs by propidium iodide staining-based flow cytometry (reference value: 16.27%); type: functional
MCF7 [23] = test: Induction of apoptosis in human MCF7 cells assessed as viable cells at 4 uM after 12 hrs by annexin V-FITC/propidium iodide staining-based flow cytometry (reference value: 85.4%); type: functional; settings: MCF7, 12 h, read-out: Activity; summary of the method: as §1
MCF7 [24] = test: Cell cycle arrest in human MCF7 cells assessed as accumulation at G2/M phase at 2 to 8 uM by propidium iodide staining-based flow cytometry; type: functional; settings: TDE = time-dependent effect
MCF7 [25] = test: Induction of apoptosis in human MCF7 cells assessed as viable cells at 2 uM after 12 hrs by annexin V-FITC/propidium iodide staining-based flow cytometry (reference value: 85.4%); type: functional; settings: MCF7, 12 h, read-out: Activity; summary of the method: as §1
MCF7 [26] = test: Induction of apoptosis in human MCF7 cells assessed as late apoptotic cells at 8 uM after 12 hrs by annexin V-FITC/propidium iodide staining-based flow cytometry (reference value: 2.7%); type: functional; summary of the method: as §1
MCF7 [27] = test: Induction of apoptosis in human MCF7 cells assessed as viable cells at 4 uM after 24 hrs by annexin V-FITC/propidium iodide staining-based flow cytometry (reference value: 87.1%); type: functional; settings: MCF7, 24 h, read-out: Activity; summary of the method: as §1
MCF7 [28] = test: Cell cycle arrest in human MCF7 cells assessed as accumulation at G1/G0 phase at 8 uM after 24 hrs by propidium iodide staining-based flow cytometry (reference value: 46.77%); type: functional
MCF7 [29] = test: Induction of apoptosis in human MCF7 cells assessed as early apoptotic cells at 4 uM after 12 hrs by annexin V-FITC/propidium iodide staining-based flow cytometry (reference value: 7.2%); type: functional; summary of the method: as §1
MCF7 [30] = test: Induction of apoptosis in human MCF7 cells assessed as late apoptotic cells at 8 uM after 24 hrs by annexin V-FITC/propidium iodide staining-based flow cytometry (reference value: 2.1%); type: functional; summary of the method: as §1
MCF7 [31] = test: Induction of apoptosis in human MCF7 cells assessed as necrotic cells at 8 uM after 24 hrs by annexin V-FITC/propidium iodide staining-based flow cytometry (reference value: 6.2%); type: functional; summary of the method: as §1

O=C(CSC(=S)N[C@H]1CCOC1=O)Nc1ccc(C(=O)/C=C/c2ccccc2Cl)cc1
Activity (MCF7 [1]): 4.9% | Activity (MCF7 [2]): 11.4% | Activity (MCF7 [3]): 1.7% | Activity (MCF7 [4]): 25.84% | Activity (MCF7 [5]): Dose-dependent effect | Activity (MCF7 [6]): 23.6% | Activity (MCF7 [7]): 67.5% | IC50 (MCF7 [8]): 5.57 µM | Activity (MCF7 [9]): 33.39% | Activity (MCF7 [10]): 2.1% | Activity (MCF7 [11]): 39.43% | Activity (MCF7 [12]): 20.51% | Activity (MCF7 [13]): 16.4% | IC50 (SMMC-7721): 20.4 µM | Activity (MCF7 [14]): 1.7% | Activity (MCF7 [15]): 46.48% | Activity (MCF7 [16]): 3% | viability at 2 µM (MCF7 [17]): 75.8% | Activity (MCF7 [18]): 3.5% | Activity (MCF7 [19]): 20.43% | Activity (MCF7 [20]): 5.7% | Activity (MCF7 [21]): 33.6% | Activity (MCF7 [22]): 26.69% | viability at 4 µM (MCF7 [23]): 77.9% | Activity (MCF7 [24]): tde | viability at 2 µM (MCF7 [25]): 82.1% | Activity (MCF7 [26]): 1.6% | viability at 4 µM (MCF7 [27]): 69.3% | Activity (MCF7 [28]): 14.45% | Activity (MCF7 [29]): 14.7% | Activity (MCF7 [30]): 6.1% | Activity (MCF7 [31]): 4.8%
